Compound activity deposited in PubChem by several laboratories.
HKDC1 inh = HKDC1 hexokinase inhibitors, primary screen, biochemical, fluorescence, uHTS; Q2TB90; recombinant HKDC1, G6PDH/diaphorase resazurin coupled fluorescence; inhibition, % at 20 µM; actives 0.16% (n = 340,000); AID 493160, 2011;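 active = inhibition above about 35% when tested at 20 µM, limit read from the data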;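 also: plate controls were DMSO wells with enzyme for no effect and DMSO wells lacking enzyme for full effect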
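Assay system: recombinant HKDC1 hexokinase; detection: coupled resazurin fluorescence, excitation 525 nm, emission 613 nm; benchmarks: DMSO-plus-enzyme-mix negative control, buffer-substituted positive control; compound dosing: single 20 µM dose; schedule: 90 min at room temperature in dark; also added: glucose plus 1 mM ATP as hexokinase substrates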
TbHK1 inh = Trypanosoma brucei hexokinase 1 inhibitors, primary screen, biochemical, G6PDH-coupled NADH absorbance, MLSCN library | inhibition, % at 10 µM | actives 0.11% (n = 220,000) | recombinant TbHK1, G6PDH-coupled NADH A340;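 active = inhibition of 50% or more in the single-dose primary screen; inactive = inhibition below 50%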
Diaph inh CS = diaphorase inhibitors and chemical oxidizers, primary screen, counter-screen for diaphorase-coupled primary assays, biochemical, uHTS, resorufin fluorescence; diaphorase resazurin-to-resorufin fluorescence, NADH, 16 min; bacterial (C. kluyveri) enzyme, not human; inhibition, % at 20 µM; actives 0.69% (n = 190,000); AID 1217, 2008;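 active = primary screen inhibition at 20 µM above a set limit, cut at about 50% in these data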;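 also: plate controls were DMSO with full reaction for no effect and wells lacking NADH for full effect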
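System: Bacterial diaphorase enzyme (C. kluyveri) | Incubation: 16-min room-temperature incubation before reading | Benchmarks: No-NADH positive control and DMSO neutral control | Measured by: Resorufin fluorescence 544/590 nm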
G6PDH counter-1 = L. mesenteroides G6PDH inhibitors, counter-screen for G6PDH-coupled screening assays, biochemical, Leuconostoc mesenteroides enzyme; inhibition, % at 5 µM; actives 0.12% (n = 200,000); glucose-6-phosphate dehydrogenase [Leuconostoc mesenteroides]; Purified L. mesenteroides G6PDH, diaphorase/resazurin coupled fluorescence, 45 min; in the data active = inhibition above about 50%
Diaphorase act = compounds boosting diaphorase resazurin reduction – biochemical, uHTS, resorufin fluorescence, counter-screen for diaphorase-coupled primary assays, primary screen; Diaphorase/resazurin coupled assay, 16 min; active compounds read high; 1 = vehicle wells, 0 = NADH-free wells; activation factor at 20 µM; actives 0.005% (n = 190,000); AID 1229, 2008;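 active = diaphorase activity raised at least twofold by the compound at 20 µM; inactive = activation factor below 2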
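Material: Purified diaphorase enzyme from Clostridium kluyveri | Buffer or medium: 50 mM HEPES pH 7.4 with 4.542 mM MgCl2, 0.005% Tween 20 | Times: 16 min enzyme reaction, ambient temperature | Signal: Red resorufin fluorescence at 544/590 nm excitation/emission | Measure: Increased resorufin signal from activators or reducing compounds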
PfG6PD inh = PfG6PD enzyme inhibitors, primary screen, biochemical, fluorescence intensity, uHTS. glucose-6-phosphate dehydrogenase-6-phosphogluconolactonase (Plasmodium falciparum 3D7). PfGluPho enzyme, NADPH resazurin-diaphorase fluorescence. inhibition, % at 20 µM. actives 0.78% (n = 350,000). AID 504690, 2011;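 active = inhibition reaching at least a set limit at 20 µM in the primary screen, cut at about 59% in these data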;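 also: 0% = DMSO wells with substrate and 100% = DMSO wells lacking glucose-6-phosphate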
G6PDH counter-2 = Leuconostoc G6PDH inhibition, confirmation, counter-screen for TbHK1 inhibitor project, biochemical, DPI cherry-picked compounds, single concentration; inhibition, % at 10 µM; purified G6PDH, NADH absorbance, 1 h; actives 7% (n = 210); shares compounds with TbHK1 inh;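 active = at least 50% inhibition in the glucose-6-phosphate dehydrogenase coupled counterscreen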
TbHK1 rescreen = TbHK1 inhibitor retest, confirmation, biochemical, DPI cherry-picked primary actives | recombinant TbHK1, G6PDH-coupled NADH A340 absorbance | actives 10% (n = 210) | AID 2560, 2010 | shares compounds with TbHK1 inh | inhibition, % at 10 µM;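 active = inhibition of at least 50% in both of the two screening runs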;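 also: 0% and 100% set by the maximum and minimum signal control wells on each plate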
* hit, by the source's call; . = no result given; ! = not confirmed by another sample. A selection: hits, their analogues and other compounds. The true share with any hit is near 1.3%.

SMILES	HKDC1 inh	TbHK1 inh	Diaph inh CS	G6PDH counter-1	Diaphorase act	PfG6PD inh	G6PDH counter-2	TbHK1 rescreen
COc1cccc(NC(=O)CN(C)C(=O)/C=C/c2ccc3ccccc3n2)c1	0	.	.	.	.	0	.	.
COc1ccccc1OCCCC(=O)Nc1ccc([N+](=O)[O-])cc1Br	-4	-9	19	-3	0.8	-4	.	.
CCc1nnc(NC(=O)CCC(=O)NCCc2ccccc2)s1	-7	.	.	.	.	5	.	.
Cc1ccccc1OCc1n(CC(=O)OC2CC(C)CCC2C(C)C)c2ccccc2[n+]1C (stereo not given)	-5	76*!	-24	2	1.2	-4	39	30
CCN=c1scc(-c2cccs2)n1/N=C/c1cc(OC)ccc1O	-9	24	20	4	0.8	32	.	.
Cc1cc(C)cc(NC(=O)OCCN2CCN(Cc3ccccc3)CCC2=O)c1	-1	2	-5	12	1	-15	.	.
Cc1cccc(NC(=S)NNC(=O)c2cc3c(s2)CCC(C)C3)c1C (stereo not given)	-15	71*	-11	7	1.1	-23	-34	-1
O=C(CNc1ccc2ccccc2c1)N/N=C/c1ccc([N+](=O)[O-])o1	11	26	22	18	0.8	24	.	.
O=C(C1CCN(S(=O)(=O)c2cccc3nsnc23)CC1)N1CCc2ccccc2C1	8	54*	14	10	0.9	17	-30	-19
Cc1cc(NC(=O)COC(=O)CCCOc2ccc(Cl)cc2C)no1	0	55*	10	3	0.9	-16	0	-4
Cc1ccnc(SCC(=O)N2CCc3ccccc32)n1	3	.	.	.	.	-8	.	.
O=C(COC(=O)c1ccccc1O)NC(=O)NCc1ccccc1	0	.	.	.	.	-10	.	.
Cc1ccc(/C=C2\C(=O)ON=C2c2ccccc2)o1	-5	0	19	4	0.8	9	.	.
CC1(C)Cc2c(C#N)c(N)sc(=S)c2CO1	-8	73*	30	13	0.7	37	101*	68*
Cc1sc(NC(=O)C2CC(=O)N(Cc3ccco3)C2)nc1-c1ccccc1 (stereo not given)	.	.	.	.	.	14	.	.
Cc1cccc(C)c1NC(=O)CSc1nnc(-c2ccoc2C)n1C	-3	67*	16	4	0.8	-19	3	-2
CCOc1ccccc1NC(=O)COC(=O)/C=C/c1cccs1	-3	.	.	.	.	7	.	.
CCN(CC)S(=O)(=O)c1ccc(C(=O)NC2=C(C(=O)OC)SCC2)cc1	13	55*	30	-4	0.7	-15	-82	-34
Clc1ccc(-c2nnc(NC3=NCCCCC3)o2)cc1	0	50*	10	9	0.9	33	-3	2
COC(=O)c1ccccc1Nc1ccccc1	2	7	8	12	0.9	1	.	.
Cc1nn(Cc2ccc(C(=O)NC(C)(C)C)o2)c(C)c1Br	3	50*	8	1	0.9	1	-36	32
Cc1oc(-c2ccccc2F)nc1CSCC(=O)NCc1ccc2c(c1)OCO2	-11	61*	11	-1	0.9	-5	-21	0
